Bioassay records from PubChem.
A selection: hits, their analogues and other compounds. The true share with any hit is near 2.9%.
MEKK2 mut-MEK5 – signal of MEK5 binding to mutant human MEKK2 PB1 domain; percent response, % at 10 µM; bead flow cytometry, Alexa488-MEK5 binding to MEKK2 mutant; actives 0.35% (n = 290,000); in the data active means percent response above about 24%, passing the limit was not always enough
UBC13 polyUb – inhibitors of human UBC13 polyubiquitin chain formation. TR-FRET. actives 0.47% (n = 330,000). inhibition, % at 20 µM. AID 485273; in the data active means inhibition above about 45%, passing the limit was not always enough
Apaf1 inhib – blocks human Apaf-1 apoptosome activity; O14727; reconstituted apoptosome caspase-3 activity, DEVD-Rh110 fluorescence; inhibition, % at 20 µM; actives 0.71% (n = 330,000); AID 489030; active means inhibition of at least 40% at 20 µM;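 further: plate controls were DMSO wells for no effect and DEVD-CHO caspase inhibitor wells for full effect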
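System: Apoptosome proteins | Medium: Hepes pH 7.5 with detergent and BSA | Also added: Cytochrome c trigger plus (Z-DEVD)2-Rh110 caspase-3 substrate | Incubation: 30 min compound preincubation, 50 min activation, room temperature | Detection: Rhodamine 110 fluorescence at Ex 480/Em 540 nm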
MEKK3 PB1 HTS – raises or lowers MEK5 binding to the human MEKK3 PB1 domain; Q99759; actives 1.4% (n = 290,000); binding response (% of control), % at 10 µM; bead-based flow cytometry, Alexa488-MEK5 binding to MEKK3; actives lie on both sides; 0 = blocked by unlabeled MEK5, 100 = vehicle;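 active means binding response more than 3 SD above or below the average of its plate-row segment, actives on both sides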;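 further: Alexa488 bead fluorescence after subtracting the streptavidin-only scavenger bead signal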
Target sequence (Q99759 whole entry, looked up, the tested form may be a part): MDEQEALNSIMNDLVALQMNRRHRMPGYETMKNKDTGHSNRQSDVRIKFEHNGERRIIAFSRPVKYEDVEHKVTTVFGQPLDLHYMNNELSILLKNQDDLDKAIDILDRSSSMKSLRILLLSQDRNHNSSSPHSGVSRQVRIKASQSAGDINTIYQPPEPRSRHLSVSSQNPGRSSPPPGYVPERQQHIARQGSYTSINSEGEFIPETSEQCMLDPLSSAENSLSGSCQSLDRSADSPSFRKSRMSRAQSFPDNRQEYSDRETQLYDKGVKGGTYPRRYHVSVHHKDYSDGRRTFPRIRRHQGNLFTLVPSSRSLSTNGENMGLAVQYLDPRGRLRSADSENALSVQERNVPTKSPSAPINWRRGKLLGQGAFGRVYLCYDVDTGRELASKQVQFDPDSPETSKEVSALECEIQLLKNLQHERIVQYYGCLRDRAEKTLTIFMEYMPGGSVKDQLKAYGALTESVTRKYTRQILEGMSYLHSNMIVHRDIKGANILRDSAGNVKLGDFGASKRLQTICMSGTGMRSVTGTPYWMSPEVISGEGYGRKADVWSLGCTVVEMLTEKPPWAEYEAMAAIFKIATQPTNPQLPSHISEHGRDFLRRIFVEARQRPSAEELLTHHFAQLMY
MEKK2 WT-MEK5 – raises or lowers MEK5 binding to wildtype human MEKK2 PB1 domain | bead flow cytometry, Alexa488-MEK5 binding to MEKK2 WT; actives lie on both sides | actives 1.1% (n = 290,000) | binding response (% of control), % at 10 µM | Q9Y2U5; in the data active means binding response below about 67% or above about 130%
MEKK2wt confirm – raises or lowers MEK5 binding to wildtype human MEKK2, retest. shares compounds with MEKK3 PB1 HTS. bead flow cytometry, Alexa488-MEK5 binding to MEKK2 WT; actives lie on both sides. binding response (% of control), % at 10 µM. actives 2.4% (n = 5,900). AID 1892; in the data active means binding response below about 16% or above about 210%; inactive means in between
MEKK2mut confirm – signal of MEK5 binding to mutant human MEKK2, retest; shares compounds with MEKK3 PB1 HTS; bead flow cytometry, Alexa488-MEK5 binding to MEKK2 mutant; percent response, % at 10 µM; actives 2% (n = 5,900); AID 1893; in the data active means percent response mostly above about 71%, no sharp cut-off; inactive means mostly below about 38%;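 further: higher means compound restores mutant binding toward wildtype level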
MEKK3-MEK5 inh – MEKK3-MEK5 PB1 inhibition, single concentration confirmation; shares compounds with MEKK3 PB1 HTS; bead flow cytometry, Alexa488-MEK5 binding to MEKK3; hits give low values; binding response (% of control), % at 10 µM; actives 1.8% (n = 5,900); AID 1894;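 active means binding response below 72% of control, or above a set upper limit, though filed actives all read lower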;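 further: 100% = DMSO only wells and 0% = binding blocked by excess unlabeled MEK5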
Starred values were filed as active, the others as inactive; [ ] = remark or other dose.

`Cc1cccc(NC(=O)CCc2ccc(S(=O)(=O)NC3CCCCC3)cc2)c1` gave MEKK2 mut-MEK5 6, UBC13 polyUb -1, Apaf1 inhib 23, MEKK3 PB1 HTS 102 and MEKK2 WT-MEK5 105.
Screening COc1ccc(S(=O)(=O)n2c(CCN3CCOCC3)nc3ccccc32)cc1 returned MEKK2 mut-MEK5 4, UBC13 polyUb 12, Apaf1 inhib 5, MEKK3 PB1 HTS 107 and MEKK2 WT-MEK5 113.
COc1ccc(C2C3=C(CC(C)(C)CC3=O)Nc3c2c(=O)n(C)c(=O)n3C)cc1OC (stereo not given) was read as MEKK2 mut-MEK5 1, UBC13 polyUb 19, Apaf1 inhib -7, MEKK3 PB1 HTS 128*, MEKK2 WT-MEK5 119, MEKK2wt confirm 108, MEKK2mut confirm 1 and MEKK3-MEK5 inh 104.
COc1cccc2sc3ccc(C#CC4(N)CCCCC4)cc3c(=O)c12 was read as MEKK2 mut-MEK5 14, UBC13 polyUb inconclusive, Apaf1 inhib 33, MEKK3 PB1 HTS 103, MEKK2 WT-MEK5 136*, MEKK2wt confirm 145, MEKK2mut confirm 22 and MEKK3-MEK5 inh 108.
For COc1ccc(CNC(=S)Nc2cccc(C)c2C)cc1 the results were MEKK2 mut-MEK5 -11, UBC13 polyUb 1, Apaf1 inhib 15, MEKK3 PB1 HTS 78*[inhibitor], MEKK2 WT-MEK5 82, MEKK2wt confirm 98, MEKK2mut confirm -1 and MEKK3-MEK5 inh 101.
`OC1(c2ccc(Br)cc2)CCN(Cc2cccc(Br)c2)CC1` gave MEKK2 mut-MEK5 15, UBC13 polyUb 9, Apaf1 inhib 3, MEKK3 PB1 HTS 109, MEKK2 WT-MEK5 134*, MEKK2wt confirm 130, MEKK2mut confirm 17 and MEKK3-MEK5 inh 107.
`N#CC1=C(N)OC(c2ccccc2)=C(C#N)C1c1ccc2c(c1)OCO2` (stereo not given) gave MEKK2 mut-MEK5 6, UBC13 polyUb 0, Apaf1 inhib 11, MEKK3 PB1 HTS 133*, MEKK2 WT-MEK5 122, MEKK2wt confirm 103, MEKK2mut confirm 4 and MEKK3-MEK5 inh 92.
Screening CCOC(=O)N1CCN(S(=O)(=O)c2ccc(C(=O)N(CCCN(C)C)c3nc4cc(OC)ccc4s3)cc2)CC1 returned UBC13 polyUb 2 and Apaf1 inhib 16.
CCc1nc(N2CCCC2C(=O)O)c2oc3ccccc3c2n1 (stereo not given) was read as MEKK2 mut-MEK5 -19, UBC13 polyUb 3, Apaf1 inhib -1, MEKK3 PB1 HTS 57*[inhibitor], MEKK2 WT-MEK5 72, MEKK2wt confirm 100, MEKK2mut confirm 4 and MEKK3-MEK5 inh 100.
`Nc1ccccc1Sc1c[nH]c2ccccc12` gave MEKK2 mut-MEK5 -1, UBC13 polyUb 6, Apaf1 inhib 3, MEKK3 PB1 HTS 97 and MEKK2 WT-MEK5 95.
CCOc1ccc(NC(=S)N(C)C)cc1 was read as MEKK2 mut-MEK5 -13, UBC13 polyUb 15, Apaf1 inhib -26, MEKK3 PB1 HTS 73 and MEKK2 WT-MEK5 82.
Nc1nnc(SCC(=O)NC23CC4CC(CC(C4)C2)C3)s1 was read as MEKK2 mut-MEK5 -18, UBC13 polyUb -8, Apaf1 inhib -6, MEKK3 PB1 HTS 41*[inhibitor], MEKK2 WT-MEK5 39*[inhibitor], MEKK2wt confirm 110, MEKK2mut confirm 5 and MEKK3-MEK5 inh 103.
Screening COc1ccccc1CNCC(O)(c1ccc(Cl)cc1)c1ccc(Cl)cc1 returned MEKK2 mut-MEK5 21, UBC13 polyUb 17, Apaf1 inhib 25, MEKK3 PB1 HTS 104, MEKK2 WT-MEK5 163*, MEKK2wt confirm 146, MEKK2mut confirm 25 and MEKK3-MEK5 inh 102.
Screening CCOc1ccccc1OCC(=O)NNC(=O)Cn1cnc2c1c(=O)n(C)c(=O)n2C returned MEKK2 mut-MEK5 -1, UBC13 polyUb -14, Apaf1 inhib 9, MEKK3 PB1 HTS 99 and MEKK2 WT-MEK5 98.
